pIC50, pKi: −log10 of the molar value.
Assays:
[1] = biological target: Bifunctional dihydrofolate reductase-thymidylate synthase (Plasmodium falciparum K1, UniProt P13922, C59R/I164L/N51I/S108N); test: Binding affinity towards mutant dihydrofolate reductase (N51I+C59R+S108N+I164L DHFR) of Plasmodium falciparum
[2] = biological target: Bifunctional dihydrofolate reductase-thymidylate synthase (Plasmodium falciparum K1, UniProt P13922, C59R/N51I/S108N); test: Binding affinity towards mutant dihydrofolate reductase (N51I+C59R+S108N DHFR) of Plasmodium falciparum
Chain of Bifunctional dihydrofolate reductase-thymidylate synthase (Plasmodium falciparum K1, UniProt P13922, C59R/N51I/S108N) (P13922 whole entry, looked up, stated change not applied): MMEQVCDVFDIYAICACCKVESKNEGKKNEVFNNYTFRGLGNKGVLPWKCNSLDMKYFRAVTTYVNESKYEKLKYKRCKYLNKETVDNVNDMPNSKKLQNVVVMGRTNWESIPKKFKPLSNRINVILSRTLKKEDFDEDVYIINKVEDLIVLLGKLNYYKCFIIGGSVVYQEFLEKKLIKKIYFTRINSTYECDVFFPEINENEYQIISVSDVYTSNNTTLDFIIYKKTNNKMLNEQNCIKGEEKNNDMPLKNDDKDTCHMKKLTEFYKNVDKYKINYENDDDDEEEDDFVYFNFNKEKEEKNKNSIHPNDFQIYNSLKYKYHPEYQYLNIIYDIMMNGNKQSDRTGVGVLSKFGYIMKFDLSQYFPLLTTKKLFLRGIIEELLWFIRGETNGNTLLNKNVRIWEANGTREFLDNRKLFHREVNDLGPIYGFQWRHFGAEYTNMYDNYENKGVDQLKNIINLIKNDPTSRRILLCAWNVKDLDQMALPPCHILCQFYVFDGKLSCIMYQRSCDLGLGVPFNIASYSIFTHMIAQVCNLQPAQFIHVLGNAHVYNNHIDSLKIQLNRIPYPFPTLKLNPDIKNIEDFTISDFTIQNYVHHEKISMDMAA

[3] = biological target: Bifunctional dihydrofolate reductase-thymidylate synthase (Plasmodium falciparum K1, UniProt P13922); test: Binding affinity towards wild-type dihydrofolate reductase of Plasmodium falciparum.
Chain of Bifunctional dihydrofolate reductase-thymidylate synthase (Plasmodium falciparum K1, UniProt P13922) (P13922 whole entry): as the sequence (P13922 whole entry, looked up, stated change not applied) above

KB [4] = test: Relative antiplasmodial activity to cytotoxicity in Plasmodium falciparum V1/S infected KB cells; format: functional
BC [5] = test: Relative antiplasmodial activity to cytotoxicity in Plasmodium falciparum Csl-2 infected BC cells; format: functional
[6] = system: Bifunctional dihydrofolate reductase-thymidylate synthase (Plasmodium falciparum K1), P13922 [UNDEFINED MUTATION]; test: Ratio of binding affinity for mutant (N51I+C59R+S108N+I164L) to that of wild type dihydrofolate reductase
Chain of Bifunctional dihydrofolate reductase-thymidylate synthase (Plasmodium falciparum K1), P13922 [UNDEFINED MUTATION] (P13922 whole entry, looked up, stated change not applied): as above
Outline: (§1)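 Each ratio is Ki for the mutant PfDHFR divided by Ki for wild-type PfDHFR. The recombinant enzymes were expressed in E. coli BL21(DE3)pLysS and purified on methotrexate-Sepharose. Ki was derived assuming inhibitors compete with substrate binding.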

[7] = system: Bifunctional dihydrofolate reductase-thymidylate synthase (Plasmodium falciparum K1), P13922 [UNDEFINED MUTATION]; test: Ratio of binding affinity for mutant (A16V+S108T) to that of wild type dihydrofolate reductase; outline: as §1
KB [8] = test: Relative antiplasmodial activity to cytotoxicity in Plasmodium falciparum Csl-2 infected KB cells; format: functional
KB [9] = test: Relative antiplasmodial activity to cytotoxicity in Plasmodium falciparum TM4/8.2 infected KB cells; format: functional
[10] = biological target: Bifunctional dihydrofolate reductase-thymidylate synthase (Plasmodium falciparum K1, UniProt P13922, A16V/S108T); test: Binding affinity towards mutant dihydrofolate reductase (A16V+S108T DHFR) of Plasmodium falciparum.
Chain of Bifunctional dihydrofolate reductase-thymidylate synthase (Plasmodium falciparum K1, UniProt P13922, A16V/S108T) (P13922 whole entry, looked up, stated change not applied): as above

[11] = biological target: Bifunctional dihydrofolate reductase-thymidylate synthase (Plasmodium falciparum K1, UniProt P13922, C59R/I164L/S108N); test: Binding affinity towards mutant dihydrofolate reductase (C59R+S108N+I164L DHFR) of Plasmodium falciparum
Chain of Bifunctional dihydrofolate reductase-thymidylate synthase (Plasmodium falciparum K1, UniProt P13922, C59R/I164L/S108N) (P13922 whole entry, looked up, stated change not applied): as above

BC [12] = test: In vitro cytotoxicity against BC cell line.; conditions: Homo sapiens
KB [13] = test: In vitro cytotoxicity against Plasmodium falciparum infected KB cell line; format: functional, cell-based; conditions: Homo sapiens
Outline: (§2)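 Cytotoxicity (IC50, μM) run against three mammalian lines: Vero (African green monkey kidney fibroblasts), KB (human epidermoid carcinoma) and BC (human breast cancer). Testing followed the Skehan et al. protocol.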

[14] = system: Bifunctional dihydrofolate reductase-thymidylate synthase (Plasmodium falciparum K1), P13922 [UNDEFINED MUTATION]; test: Ratio of binding affinity for mutant (C59R+S108N+I164L) to that of wild type dihydrofolate reductase; outline: as §1
Vero [15] = test: Relative antiplasmodial activity to cytotoxicity in Plasmodium falciparum V1/S infected Vero cells; format: functional
Vero [16] = test: Relative antiplasmodial activity to cytotoxicity in Plasmodium falciparum TM4/8.2 infected Vero cells; format: functional
[17] = biological target: Bifunctional dihydrofolate reductase-thymidylate synthase (Plasmodium falciparum K1) (UniProt P13922); test: Ratio of binding affinity for mutant (N51I+C59R+S108N) to that of wild type dihydrofolate reductase; outline: as §1
Chain of Bifunctional dihydrofolate reductase-thymidylate synthase (Plasmodium falciparum K1) (P13922 whole entry, looked up): as the sequence (P13922 whole entry, looked up, stated change not applied) above

Vero [18] = test: Relative antiplasmodial activity to cytotoxicity in Plasmodium falciparum Csl-2 infected Vero cells; format: functional
BC [19] = test: Relative antiplasmodial activity to cytotoxicity in Plasmodium falciparum TM4/8.2 infected BC cells; format: functional
Vero [20] = test: In vitro cytotoxicity against Plasmodium falciparum infected vero cell line.; format: functional, cell-based; conditions: Chlorocebus sabaeus; outline: as §2

Chain of Bifunctional dihydrofolate reductase-thymidylate synthase (Plasmodium falciparum K1, UniProt P13922, C59R/I164L/N51I/S108N) (P13922 whole entry, looked up, stated change not applied): as above

| Compound | pKi [1] | pKi [2] | pKi [3] | Safety ratio (KB [4]) | Safety ratio (BC [5]) | Ratio [6] | Ratio [7] | Safety ratio (KB [8]) | Safety ratio (KB [9]) | pKi [10] | pKi [11] | pIC50 (BC [12]) | pIC50 (KB [13]) | Ratio [14] | Safety ratio (Vero [15]) | Safety ratio (Vero [16]) | Ratio [17] | Safety ratio (Vero [18]) | Safety ratio (BC [19]) | pIC50 (Vero [20]) |
| --- | --- | --- | --- | --- | --- | --- | --- | --- | --- | --- | --- | --- | --- | --- | --- | --- | --- | --- | --- | --- |
| NC1=NC(c2ccccc2)N(c2cccc(Cl)c2)C(N)=N1 (stereo unspecified) | 6.01 | 6.95 | 7.93 | 109 | 672 | 84.1 | 0.9 | 348 | 155 | 7.98 | 6.66 | 3.77 | 4.06 | 18.5 | 312 | 446 | 9.5 | 1000 | 300 | 3.60 |
| CC1(C)N=C(N)N=C(N)N1c1ccc(Cl)cc1 [CYCLOGUANIL] | 6.38 | 7.50 | 8.82 | <0.4 | >1.3 | 280 | 876 | 1.1 | 1025 | – | 6.55 | < 4.30 | 4.39 | 190 | – | >1250 | 20.9 | > 1.3 | >1250 | < 4.30 |
| Nc1nc(N)c(-c2cccc(Cl)c2)c(CCCc2ccccc2)n1 | 8.70 | 8.70 | 8.92 | 0.3 | 0.4 | 1.7 | – | 0.4 | 2.4 | – | 8.66 | 5.80 | 5.80 | 1.8 | 0.4 | 3.1 | 1.7 | 0.6 | 2.4 | 5.68 |

From ChEMBL document CHEMBL1138835, “Inhibitors of multiple mutants of Plasmodium falciparum dihydrofolate reductase and their antimalarial activities” (J Med Chem, 2004)
